Measured values of several laboratories.
Each line is one published result; the experiments were not run side by side.
Target: cGMP-dependent protein kinase 2 (PRKG2, Homo sapiens, UniProt Q13237)
Sequence (Q13237 1-762, as in one of the studies): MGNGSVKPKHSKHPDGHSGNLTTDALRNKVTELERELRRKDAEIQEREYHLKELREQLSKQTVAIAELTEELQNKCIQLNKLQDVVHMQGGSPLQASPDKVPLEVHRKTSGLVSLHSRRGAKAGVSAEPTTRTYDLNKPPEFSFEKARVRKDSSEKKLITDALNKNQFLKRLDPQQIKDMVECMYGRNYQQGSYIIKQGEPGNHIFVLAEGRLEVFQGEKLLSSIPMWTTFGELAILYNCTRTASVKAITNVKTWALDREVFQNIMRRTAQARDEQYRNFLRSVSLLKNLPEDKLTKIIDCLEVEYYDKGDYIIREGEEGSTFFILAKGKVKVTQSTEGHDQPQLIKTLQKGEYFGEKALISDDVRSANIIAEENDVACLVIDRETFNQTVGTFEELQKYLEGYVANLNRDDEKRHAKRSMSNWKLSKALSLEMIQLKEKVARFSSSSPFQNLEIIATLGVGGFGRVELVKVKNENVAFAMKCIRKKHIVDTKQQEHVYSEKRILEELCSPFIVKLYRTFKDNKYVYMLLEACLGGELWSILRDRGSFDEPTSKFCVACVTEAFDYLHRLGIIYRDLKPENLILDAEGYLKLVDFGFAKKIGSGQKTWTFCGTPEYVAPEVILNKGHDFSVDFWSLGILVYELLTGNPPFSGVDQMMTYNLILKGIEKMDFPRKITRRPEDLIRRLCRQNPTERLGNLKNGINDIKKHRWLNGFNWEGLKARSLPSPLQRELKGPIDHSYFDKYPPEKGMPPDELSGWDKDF

| Compound | assay | setting | endpoint | value |
| --- | --- | --- | --- | --- |
| CC(C)(C)c1cc(C=C(C#N)C#N)cc(Br)c1O | enzyme activity, inhibitor | 0.5 µM | remaining activity | 87.6% |
| Cn1cc(-c2cc(F)cc(N3CCn4c(cc5c4CCCC5)C3=O)c2CO)cc(Nc2ccc(N3CCN(C4COC4)CC3)cn2)c1=O | enzyme activity, inhibitor | 0.1 µM | inhibition | 11% |
| N#CC1(c2ccccn2)CCN(Cc2cc(C(=O)O)c(=O)n3ccccc23)CC1 | cell-free assay, competition with immobilised ligand | 1 µM | remaining binding | 95% |
| O=c1[nH]c2ccccc2n1C1CCN(Cc2ccc(-c3[nH]c4cc5ncnc5cc4nc3-c3ccccc3)cc2)CC1 | cell-free assay | 0.5 µM | remaining signal | 96.8% |
| Cc1nn(C)cc1-c1nc2c(N3CCN(Cc4ccc(Cl)cc4)CC3)c(Cl)cnc2[nH]1 | binding, competition with immobilised ligand | 1 µM | remaining binding | 92% |
| Nc1ncc(-c2nc(N3CCOCC3)nc(N3CCOCC3)n2)c(C(F)F)n1 | binding, competition with immobilised ligand | 10 µM | remaining binding | 90% |
| COc1ncccc1-c1cnn2ccc(N3CCN(C(=O)OC(C)C)CC3)nc12 | binding, competition with immobilised ligand | 1 µM | remaining binding | 88% |
| Cn1cncc1[C@](O)(COc1ccc(C#N)cc1-c1ccc(OC(F)(F)F)cc1)c1ccc(C#N)cc1 | cell-free assay, competition with immobilised ligand | 1 µM | remaining binding | 100% |
| Cn1cc(-c2cccc(N3CCc4c(sc5c4CC(C)(C)C5)C3=O)c2CO)cc(Nc2ccncn2)c1=O | enzyme activity, inhibitor | 1 µM | inhibition | 2% |
